According to ChEMBL document CHEMBL2375290, “Nonclassical antifolates, part 3: synthesis, biological evaluation and molecular modeling study of some new 2-heteroarylthio-quinazolin-4-ones” (Eur J Med Chem, 2013):
Values after ≈ are worked out from the molar mass of the structure shown.

How the values were obtained:
NCI-H23 = assay: Cytotoxicity against human NCI-H23 cells at 10 uM after 48 hrs by coulter counter analysis; format: functional; settings: NCI-H23, 48 h, read-out: GI
SR = assay: Cytotoxicity against human SR cells at 10 uM after 48 hrs by coulter counter analysis; format: functional; settings: read-out: GI
IGROV-1 = assay: Cytotoxicity against human IGROV1 cells at 10 uM after 48 hrs by coulter counter analysis; format: functional; settings: IGROV-1, 48 h, read-out: GI
RXF 393 = assay: Cytotoxicity against human RXF393 cells at 10 uM after 48 hrs by coulter counter analysis; format: functional; settings: RXF 393, 48 h, read-out: GI
SNB-75 = assay: Cytotoxicity against human SNB75 cells at 10 uM after 48 hrs by coulter counter analysis; format: functional; settings: SNB-75, 48 h, read-out: GI
Pseudomonas aeruginosa = assay: Antimicrobial activity against Pseudomonas aeruginosa at 200 ug after 24 hrs by agar disc diffusion method; format: functional; settings: read-out: DIZ
Dihydrofolate reductase = target: T1, Dihydrofolate reductase (Bos taurus, UniProt P00376); assay: Inhibition of bovine DHFR after 2 mins by spectrophotometry
T1 sequence (P00376 whole entry): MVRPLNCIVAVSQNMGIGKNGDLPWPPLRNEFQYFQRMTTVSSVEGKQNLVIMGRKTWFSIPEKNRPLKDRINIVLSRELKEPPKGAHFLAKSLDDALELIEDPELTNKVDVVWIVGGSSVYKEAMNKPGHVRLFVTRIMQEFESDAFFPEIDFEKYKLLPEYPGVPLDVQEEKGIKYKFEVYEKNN

Micrococcus luteus = assay: Antimicrobial activity against Micrococcus luteus at 200 ug after 24 hrs by agar disc diffusion method; format: functional; settings: read-out: DIZ
Staphylococcus aureus [1] = assay: Antimicrobial activity against Staphylococcus aureus at 200 ug after 24 hrs by agar disc diffusion method; format: functional; settings: read-out: DIZ
UO-31 = assay: Cytotoxicity against human UO31 cells at 10 uM after 48 hrs by coulter counter analysis; format: functional; settings: UO-31, 48 h, read-out: GI
MDA-MB-231 = assay: Cytotoxicity against human MDA-MB-231 cells at 10 uM after 48 hrs by coulter counter analysis; format: functional; settings: MDA-MB-231, 48 h, read-out: GI
SNB-19 = assay: Cytotoxicity against human SNB19 cells at 10 uM after 48 hrs by coulter counter analysis; format: functional; settings: SNB-19, 48 h, read-out: GI
UACC-62 = assay: Cytotoxicity against human UACC62 cells at 10 uM after 48 hrs by coulter counter analysis; format: functional; settings: UACC-62, 48 h, read-out: GI
NCI-H226 = assay: Cytotoxicity against human NCI-H226 cells at 10 uM after 48 hrs by coulter counter analysis; format: functional; settings: NCI-H226, 48 h, read-out: GI
MDA-MB-435 = assay: Cytotoxicity against human MDA-MB-435 cells at 10 uM after 48 hrs by coulter counter analysis; format: functional; settings: MDA-MB-435, 48 h, read-out: GI
Bacillus subtilis [2] = assay: Antimicrobial activity against Bacillus subtilis after 24 hrs by micro-dilution susceptibility method; format: functional
Procedure, shortened: (§1)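 Broth microdilution in Müller-Hinton broth against S. aureus IFO 3060, B. subtilis IFO 3007, E. coli IFO 3301 and P. aeruginosa IFO 3448. These are the same standard strains used in the disc-diffusion primary screen. Compounds were solubilized in DMSO. MIC recorded as the minimal inhibitory concentration.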

A549 = assay: Cytotoxicity against human A549/ATCC cells at 10 uM after 48 hrs by coulter counter analysis; format: functional; settings: A549, 48 h, read-out: GI
NCI-H522 = assay: Cytotoxicity against human NCI-H522 cells at 10 uM after 48 hrs by coulter counter analysis; format: functional; settings: NCI-H522, 48 h, read-out: GI
MCF7 = assay: Cytotoxicity against human MCF7 cells at 10 uM after 48 hrs by coulter counter analysis; format: functional; settings: MCF7, 48 h, read-out: GI
Escherichia coli [3] = assay: Antimicrobial activity against Escherichia coli after 24 hrs by micro-dilution susceptibility method
HL-60(TB) = assay: Cytotoxicity against human HL-60(TB) cells at 10 uM after 48 hrs by coulter counter analysis; format: functional; settings: HL-60, 48 h, read-out: GI
Malme-3M = assay: Cytotoxicity against human MALME-3M cells at 10 uM after 48 hrs by coulter counter analysis; format: functional; settings: read-out: GI
OVCAR-4 = assay: Cytotoxicity against human OVCAR4 cells at 10 uM after 48 hrs by coulter counter analysis; format: functional; settings: OVCAR-4, 48 h, read-out: GI
RPMI-8226 = assay: Cytotoxicity against human RPMI8226 cells at 10 uM after 48 hrs by coulter counter analysis; format: functional; settings: RPMI-8226, 48 h, read-out: GI
PC-3 = assay: Cytotoxicity against human PC3 cells at 10 uM after 48 hrs by coulter counter analysis; format: functional; settings: PC-3, 48 h, read-out: GI
LOX IMVI = assay: Cytotoxicity against human LOXIMVI cells at 10 uM after 48 hrs by coulter counter analysis; format: functional; settings: read-out: GI
Staphylococcus aureus [4] = assay: Antimicrobial activity against Staphylococcus aureus after 24 hrs by micro-dilution susceptibility method; format: functional; procedure, shortened: as §1
SF-295 = assay: Cytotoxicity against human SF295 cells at 10 uM after 48 hrs by coulter counter analysis; format: functional; settings: SF-295, 48 h, read-out: GI
T47D = assay: Cytotoxicity against human T47D cells at 10 uM after 48 hrs by coulter counter analysis; format: functional; settings: read-out: GI
[5] = Cytotoxicity against human EKVX cells at 10 uM after 48 hrs by coulter counter analysis; format: functional; settings: read-out: GI
Hs-578T = assay: Cytotoxicity against human Hs578T cells at 10 uM after 48 hrs by coulter counter analysis; format: functional; settings: read-out: GI
A498 = assay: Cytotoxicity against human A498 cells at 10 uM after 48 hrs by coulter counter analysis; format: functional; settings: A498, 48 h, read-out: GI
Bacillus subtilis [6] = assay: Antimicrobial activity against Bacillus subtilis at 200 ug after 24 hrs by agar disc diffusion method; format: functional; settings: read-out: DIZ
CCRF-CEM = assay: Cytotoxicity against human CCRF-CEM cells at 10 uM after 48 hrs by coulter counter analysis; format: functional; settings: read-out: GI
SN12C = assay: Cytotoxicity against human SN12C cells at 10 uM after 48 hrs by coulter counter analysis; format: functional; settings: read-out: GI
MOLT-4 = assay: Cytotoxicity against human MOLT4 cells at 10 uM after 48 hrs by coulter counter analysis; format: functional; settings: MOLT-4, 48 h, read-out: GI
Escherichia coli [7] = assay: Antimicrobial activity against Escherichia coli at 200 ug after 24 hrs by agar disc diffusion method; format: functional; settings: read-out: DIZ
[8] = Cytotoxicity against human NCI-ADR-RES cells at 10 uM after 48 hrs by coulter counter analysis; format: functional; settings: read-out: GI
SK-MEL-5 = assay: Cytotoxicity against human SK-MEL-5 cells at 10 uM after 48 hrs by coulter counter analysis; format: functional; settings: SK-MEL-5, 48 h, read-out: GI
CAKI-1 = assay: Cytotoxicity against human Caki1 cells at 10 uM after 48 hrs by coulter counter analysis; format: functional; settings: CAKI-1, 48 h, read-out: GI

SMILES | inhibition of growth at 10 µM (NCI-H23) [%] | inhibition of growth at 10 µM (SR) [%] | inhibition of growth at 10 µM (IGROV-1) [%] | inhibition of growth at 10 µM (RXF 393) [%] | inhibition of growth at 10 µM (SNB-75) [%] | zone of inhibition at 200 µg/disc (Pseudomonas aeruginosa) [mm] | IC50 (Dihydrofolate reductase) [µM] | zone of inhibition at 200 µg/disc (Micrococcus luteus) [mm] | zone of inhibition at 200 µg/disc (Staphylococcus aureus [1]) [mm] | inhibition of growth at 10 µM (UO-31) [%] | inhibition of growth at 10 µM (MDA-MB-231) [%] | inhibition of growth at 10 µM (SNB-19) [%] | inhibition of growth at 10 µM (UACC-62) [%] | inhibition of growth at 10 µM (NCI-H226) [%] | inhibition of growth at 10 µM (MDA-MB-435) [%] | MIC (Bacillus subtilis [2]) [µg/mL] | MIC (Escherichia coli [3]) [µg/mL] | MIC (Staphylococcus aureus [4]) [µg/mL] | zone of inhibition at 200 µg/disc (Bacillus subtilis [6]) [mm] | zone of inhibition at 200 µg/disc (Escherichia coli [7]) [mm] | further results
COc1cc2nc(Sc3ncccc3C(=O)O)n(-c3ccccc3)c(=O)c2cc1OC | < 10 | < 10 | < 10 | < 10 | < 10 | 8 | 7 | 15 | 20 | 12 | < 10 | < 10 | < 10 | 12 | < 10 | 4 (≈ 9.19 µM) | 2 (≈ 4.59 µM) | 4 (≈ 9.19 µM) | 22 | 22 | inhibition of growth at 10 µM (A549): < 10%; inhibition of growth at 10 µM (NCI-H522): 11.4%; inhibition of growth at 10 µM (MCF7): < 10%; inhibition of growth at 10 µM (HL-60(TB)): < 10%; inhibition of growth at 10 µM (Malme-3M): < 10%; inhibition of growth at 10 µM (OVCAR-4): < 10%; inhibition of growth at 10 µM (RPMI-8226): < 10%; inhibition of growth at 10 µM (PC-3): < 10%; inhibition of growth at 10 µM (LOX IMVI): < 10%; inhibition of growth at 10 µM (SF-295): < 10%; inhibition of growth at 10 µM (T47D): < 10%; inhibition of growth at 10 µM [5]: < 10%; inhibition of growth at 10 µM (Hs-578T): < 10%; inhibition of growth at 10 µM (A498): < 10%; inhibition of growth at 10 µM (CCRF-CEM): < 10%; inhibition of growth at 10 µM (SN12C): < 10%; inhibition of growth at 10 µM (MOLT-4): < 10%; inhibition of growth at 10 µM [8]: < 10%; inhibition of growth at 10 µM (SK-MEL-5): < 10%; inhibition of growth at 10 µM (CAKI-1): 17.7%
CCOC(=O)c1nc(N)sc1Sc1nc2ccc(Cl)cc2c(=O)n1Cc1ccccc1 | – | – | – | – | – | 8 | 1 | 14 | 20 | – | – | – | – | – | – | 2 (≈ 4.23 µM) | 4 (≈ 8.46 µM) | 4 (≈ 8.46 µM) | 22 | 20 | –
COc1cc2nc(Sc3ncccc3C(=O)O)n(Cc3ccccc3)c(=O)c2cc1OC | < 10 | 29.8 | < 10 | < 10 | < 10 | 12 | 5 | 15 | 22 | 14.6 | < 10 | < 10 | 11.6 | 14 | < 10 | 2 (≈ 4.45 µM) | 4 (≈ 8.9 µM) | 4 (≈ 8.9 µM) | 26 | 18 | inhibition of growth at 10 µM (A549): < 10%; inhibition of growth at 10 µM (NCI-H522): 17.3%; inhibition of growth at 10 µM (MCF7): 13.5%; inhibition of growth at 10 µM (HL-60(TB)): 13.2%; inhibition of growth at 10 µM (Malme-3M): < 10%; inhibition of growth at 10 µM (OVCAR-4): 14.3%; inhibition of growth at 10 µM (RPMI-8226): 12.5%; inhibition of growth at 10 µM (PC-3): < 10%; inhibition of growth at 10 µM (LOX IMVI): < 10%; inhibition of growth at 10 µM (SF-295): < 10%; inhibition of growth at 10 µM (T47D): < 10%; inhibition of growth at 10 µM [5]: 23.1%; inhibition of growth at 10 µM (Hs-578T): < 10%; inhibition of growth at 10 µM (A498): < 10%; inhibition of growth at 10 µM (CCRF-CEM): < 10%; inhibition of growth at 10 µM (SN12C): < 10%; inhibition of growth at 10 µM (MOLT-4): 13.8%; inhibition of growth at 10 µM [8]: < 10%; inhibition of growth at 10 µM (SK-MEL-5): < 10%; inhibition of growth at 10 µM (CAKI-1): 15.9%
CCOC(=O)c1nc(N)sc1Sc1nc2ccc(C)cc2c(=O)n1-c1ccccc1 | – | – | – | – | – | 12 | 1 | 14 | 24 | – | – | – | – | – | – | 2 (≈ 4.56 µM) | 4 (≈ 9.12 µM) | 2 (≈ 4.56 µM) | 26 | 18 | –
COc1cc2nc(Sc3cc([N+](=O)[O-])ccc3C(=O)O)n(-c3ccccc3)c(=O)c2cc1OC | – | – | – | – | – | 8 | 10 | 8 | 18 | – | – | – | – | – | – | 4 (≈ 8.34 µM) | 2 (≈ 4.17 µM) | 8 (≈ 16.7 µM) | 20 | 22 | –
